Source: PubChem BioAssay (several laboratories)
Sampled rows, rich in hits. Any-hit rate of the full collection: about 2.1%.
CXCR6 block – CXCR6 (human) receptor inhibition; O00574; CHO-K1 PathHunter CXCR6 beta-arrestin, luminescence; inhibition, % at 20 µM; hit rate 0.36% among 360,000; in the data active = inhibition above about 34%, passing the limit was not always enough;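 note: antagonist mode with CXCL16 agonist at 10 nM final; 0% = 10 nM CXCL16 with DMSO and 100% = unstimulated wells without agonist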
Target sequence (O00574 whole entry, looked up): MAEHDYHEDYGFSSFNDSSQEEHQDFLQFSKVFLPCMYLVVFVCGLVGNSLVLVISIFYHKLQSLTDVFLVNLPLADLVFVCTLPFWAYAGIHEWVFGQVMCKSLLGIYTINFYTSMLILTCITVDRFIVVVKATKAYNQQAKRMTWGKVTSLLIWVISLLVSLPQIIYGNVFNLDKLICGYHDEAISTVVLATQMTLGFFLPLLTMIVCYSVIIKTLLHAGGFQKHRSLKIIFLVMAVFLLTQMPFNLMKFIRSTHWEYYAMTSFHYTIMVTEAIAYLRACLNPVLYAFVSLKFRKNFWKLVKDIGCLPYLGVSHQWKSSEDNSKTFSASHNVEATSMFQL
APJ antag – blocks the human apelin receptor APJ. hit rate 0.32% among 330,000. inhibition, % at 20 µM. CHO-K1 APJ beta-arrestin complementation, luminescence. P35414. AID 2521;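 active = inhibition above about 40% at 20 µM, limit read from the data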;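 note: cells challenged with 10 nM apelin-13 agonist together with compound; plate controls were apelin-13 plus DMSO wells for no effect and DMSO wells lacking apelin-13 for full effect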
APJ ag – activates the human apelin receptor APJ | hit rate 0.11% among 330,000 | activation, % at 20 µM | CHO-K1 APJ PathHunter beta-arrestin, luminescence; 0% DMSO wells, 100% apelin;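 active = activation more than six SD over the plate average, tested at 20 µM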;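 note: 0% = DMSO alone and 100% = apelin-13 at 10 nM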
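Assay system: CHO-K1 APJ beta-arrestin complementation cell line / Compound: single test compound dose, 20 µM final, 1% DMSO / Times: overnight seeding, 90 min compound at 25 °C, 1 h detection / Technique: beta-gal luminescence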
m5-HT2A agonist – activates the mouse 5-HT2A serotonin receptor. CHO-K1 mHTR2A beta-arrestin complementation, luminescence; percent of 30 µM serotonin response. activation, % at 7.6 µM. hit rate 0.66% among 360,000. AID 624169;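 active = activation above a run cutoff, the mean activation of all tested compounds plus 3 SD, cut at about 14% in these data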;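 note: 0% = plate median of compound wells and 100% = 30 µM serotonin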
EBI2 block – antagonists of human EBI2 receptor. P32249. EBI2 beta-arrestin recruitment, luminescence, 7a,25-OHC stimulated. inhibition, % at 5 µM. hit rate 0.81% among 360,000. AID 651636; in the data active = inhibition above about 38%;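 note: enzyme fragment complementation signal reports receptor beta-arrestin coupling in cells; 0% = agonist plus DMSO wells and 100% = wells without agonist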
CCR6 antagonist – antagonists of human CCR6 receptor; hit rate 0.49% among 340,000; P51684; inhibition, % at 20 µM; CHO-K1 CCR6 PathHunter beta-arrestin, luminescence, CCL20-stimulated;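 active = compounds whose inhibition of the agonist-driven luminescence signal at 20 µM reaches about 50%, limit read from the data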;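 note: cells stimulated with CCL20 at 14 nM final; plate controls were DMSO with CCL20 for no effect and DMSO without agonist for full effect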
EBI2 antag conf – confirmation of human EBI2 receptor antagonists | hit rate 29% among 2,400 | EBI2 beta-arrestin luminescence, 7a,25-OHC antagonism | inhibition, % at 5 µM | shares compounds with EBI2 block | AID 651997;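 active = inhibition of at least 50%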
EBI2 ag – counter-screen for EBI2 antagonists: EBI2 agonist activity | shares compounds with EBI2 block | EBI2-expressing cells, agonist mode, luminescence, 60 min; 0% vehicle, 100% 7α,25-dihydroxycholesterol control | activation, % at 5 µM | 2,400 tested, under 10 active;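 active = activation of at least 50%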
bGal counter – beta-galactosidase inhibition counter-screen | shares compounds with EBI2 block | hit rate 1% among 2,400 | inhibition, % at 5 µM | purified beta-galactosidase, luminescent Galacton Star, 15 min | AID 652176;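 active = replicate-average signal at least 3 plate SD below neutral wells, shown as high inhibition, flagging enzyme-inhibiting false positives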;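 note: 0% = DMSO wells with enzyme and 100% = wells lacking enzyme; higher means stronger loss of beta-gal luminescence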
An asterisk follows results filed as active; . = no result given.

SMILES	CXCR6 block	APJ antag	APJ ag	m5-HT2A agonist	EBI2 block	CCR6 antagonist	EBI2 antag conf	EBI2 ag	bGal counter
Cc1ccc(C(=O)NCCN2C3=NC[C@H](C(C)C)N3C[C@H]2Cc2ccc(O)cc2)cc1Br	13	-57	-3	-14	3	10	.	.	.
Cc1ccnc(NC(=O)c2sc3cc(Cl)ccc3c2Cl)c1	-1	-4	0	-4	55*	-1	55*	-2	-11
CCCCCC(=O)N1C[C@H](n2cc(C3CC3)nn2)[C@@H](O)C[C@@H]1c1ccc(Cl)cc1	0	.	.	-4	3	.	.	.	.
COc1ccccc1N1CCN(CC(=O)c2c(C)[nH]c3cc(C)ccc23)CC1	9	6	-3	-7	40*	-13	14	0	-10
O=C(Nc1ccc(S(=O)(=O)N2CCOCC2)cc1)c1ccc([N+](=O)[O-])cc1Cl	-16	-56	8	-4	-9	-5	.	.	.
O=C1C=C(c2ccc3[nH]ccc3c2)C[C@@H](c2ccc(F)cc2)C1	0	16	-3	-3	52*	13	62*	0	11
CCNC(=O)CC1SC(=Nc2cccc(Cl)c2C)N(C)C1=O (centres undefined)	6	-4	-2	0	-2	12	.	.	.
Cc1ccc(C)c(S(=O)(=O)N2CCN(C(=O)CSc3ccccc3)CC2)c1	11	3	2	-6	57*	8	62*	1	6
O=C(c1ccc2c(c1)OCCO2)C1CCN(C(=O)Nc2ccc(F)cc2)CC1	2	-7	0	4	15	11	.	.	.
Cc1ccc2cccc(N=Cc3c(C)[nH]n(-c4ccccc4)c3=O)c2n1	69*	.	.	-11	78*	89*	67*	-1	11
Cc1ccc(CNC(=O)c2ccc(N3CCC4(CC3)CC(c3ccccc3)=NO4)c(N)c2)cc1	-3	14	8	-6	45*	-1	19	-1	-13
CCc1ccc(N2CC(C(=O)Nc3cc(C)ccc3F)CC2=O)cc1 (centres undefined)	3	-3	2	-1	53*	1	46	0	9
C[C@]12c3[nH]c4cc(-c5ccco5)ccc4c3CCN1C(=O)[C@@H](CC(=O)NCC13CC4CC(CC(C4)C1)C3)C[C@@H]2C(=O)N1CCCCC1	4	.	.	-7	44*	14	13	-1	-4
Cc1nc2ccccc2c(=O)n1/N=C/c1ccc(N(C)C)cc1	5	19	-2	-2	-6	7	.	.	.
COc1ccc(N2CCN(C(=O)COc3ccc(Cl)cc3Cl)CC2)cc1	-9	21	-3	-2	51*	3	21	-2	-10
O=C(/C=C1\C(=O)Nc2ccccc21)/C=C1\C(=O)Nc2ccccc21	20	.	.	-7	41*	38	37	-1	-19
COc1cccc2c(=O)n(CC(=O)Nc3ccccc3F)ccc12	-6	-1	4	2	-11	-4	.	.	.
CCOc1cc(/C=C2\N=C(C)OC2=O)cc(Br)c1OCC(=O)OC	-1	-2	-7	-2	-13	13	.	.	.
CCn1c(-c2ccccc2Cl)nn(CC(=O)NCCc2ccccc2)c1=S	-3	8	-1	-1	57*	10	31	-1	-6
CC(=O)c1c(C)n([O-])c2cc(C)ccc2[n+]1=O	-16	2	-2	-1	-1	13	.	.	.
Cc1ccc(/C=C/C(=O)N2CCN(c3cccc(C(F)(F)F)c3)CC2)cc1	1	-8	1	0	83*	9	76*	1	-3
Cc1ccc(OCC(=O)NNC(=O)CSc2nnc(-c3ccc(C)cc3)n2C)cc1	-2	3	-4	-2	75*	2	40	-1	3
